Most compounds without a hit are left out; they make up all but 3.3% or so of the library.
ROMK primary – modulates human ROMK potassium channel activity; P48048; Tet-inducible ROMK, thallium flux fluorescence; actives lie on both sides; B-score at 10 µM; 2% of 130,000 active; AID 1918;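 active means signal ratio slope over the read window, or its plate-corrected B-score, at least 3 SD from the plate mean, either direction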;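 further: B-score of the F/F0 ratio slope over 7 to 12 s after thallium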
Target sequence (P48048 whole entry, looked up): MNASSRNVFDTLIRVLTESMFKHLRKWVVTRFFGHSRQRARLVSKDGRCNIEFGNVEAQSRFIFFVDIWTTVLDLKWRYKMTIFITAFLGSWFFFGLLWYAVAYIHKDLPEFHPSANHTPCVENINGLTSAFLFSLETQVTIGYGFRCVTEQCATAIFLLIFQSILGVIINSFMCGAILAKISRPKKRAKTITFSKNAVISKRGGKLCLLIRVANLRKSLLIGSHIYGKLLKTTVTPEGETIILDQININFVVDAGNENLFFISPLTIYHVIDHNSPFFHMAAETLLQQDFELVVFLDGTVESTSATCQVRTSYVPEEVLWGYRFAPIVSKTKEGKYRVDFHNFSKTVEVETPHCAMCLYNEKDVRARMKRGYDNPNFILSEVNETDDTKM
PMI act satM6P – activators of human phosphomannose isomerase at near-saturating mannose 6-phosphate | coupled PMI enzyme assay, resazurin fluorescence, 20 min; hits give high values; 1 = untreated enzyme, 0 = substrate-free blank | activation factor at 20 µM | 0.34% of 190,000 active;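 active means activation factor of 2 or more at 20 µM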
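Material: human phosphomannose isomerase with PGI, G6PDH, diaphorase coupling enzymes / Reagent: Man-6-P substrate 1.0 mM / Dosing: single compound dose of 20 µM, 1% DMSO final / Incubation: enzyme reaction with compound 20 min at room temperature / Signal: resorufin fluorescence (Ex 544/Em 590 nm) from resazurin via diaphorase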
ABCB1 inh – human ABCB1 inhibition, ABCG2 as counter-screen | P08183 | AID 1326 | CCRF-Adr cells, JC-1 efflux, flow cytometry | 0.067% of 190,000 active | inhibition, % at 6.6 µM; in the data active means inhibition above about 40%;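 further: higher value means more JC-1 retained so stronger ABCB1 efflux block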
ABCG2 block – inhibitors of human ABCG2 transporter, ABCB1 counter-screen | Q9UNQ0 | IgMXP3 cells, JC-1 efflux, flow cytometry | inhibition, % at 6.6 µM | 0.1% of 190,000 active;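 active means inhibition above 80%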
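System: two drug-resistant human cell lines, ABCG2 and ABCB1; controls: nicardipine high and DMSO low controls; times: 10 min exposure at 25 °C with rotation, no wash; detection: flow cytometry of retained JC-1 fluorescence; read-out basis: percent efflux inhibition, scaled nicardipine 100% to DMSO 0%; doses: one concentration, 6.6 µM final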
PMI activator – activators of human phosphomannose isomerase. 0.005% of 190,000 active. AID 1214. P34949. purified human PMI, coupled resazurin fluorescence, 20 min; hits give high values; 1 = vehicle control, 0 substrate-free wells. activation factor at 20 µM;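 active means activation factor of 2 or more at 20 µM, relative to plate controls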
Cl transport mod – modulates chloride dependent transport by human KCC2 | Q9H2X9 | KCC2 cells, thallium flux FluoZin-2 fluorescence | B-score of Tl+ flux slope (higher = more flux/activation; lower = inhibition) at 10 µM | 2.2% of 190,000 active | AID 1456;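 active means thallium flux slope and its plate-corrected score both differing from the plate sample mean at a set confidence after two filtering rounds, in either direction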;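 further: slope of fluorescence scaled to starting intensity during 10 to 20 s after thallium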
KCC2 secondary – KCC2 (human) modulation, secondary assay; shares compounds with Cl transport mod; HEK293-KCC2, thallium flux, FluoZin2 fluorescence; hits give high values; normalised thallium flux (F/F0 slope) at 10 µM; 15% of 3,700 active;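 active means thallium flux slope above the same plate's solvent-only control mean plus 3 SD; inconclusive means the two replicate wells disagree; inactive means no significant difference from solvent-only control wells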
KCC2 bumet counter – bumetanide-insensitive thallium flux in KCC2 cells with ouabain, counter-screen | shares compounds with Cl transport mod | HEK293-KCC2 + bumetanide/ouabain, thallium flux FluoZin2; hits give high values | normalized thallium flux at 10 µM | 49% of 3,700 active;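 active means thallium entry rate above the same plate's blocked-transporter control wells by more than 3 SD; inconclusive means the two repeat wells disagree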;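 further: raw slope of fluorescence over initial fluorescence between 10 and 20 s after thallium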
KCC2 sec2 – confirmation of human KCC2 transport modulators; shares compounds with Cl transport mod; HEK293-KCC2, thallium flux FluoZin2 fluorescence; actives lie on both sides; F/F0 rise rate, 10–20 s post-thallium; normalized thallium flux at 10 µM; 23% of 3,700 active; AID 1715;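 active means thallium flux slope more than 3 SD above or below the plate's solvent-only control mean, mostly below; inconclusive means the two repeat wells disagreed; inactive means no significant shift from solvent-only controls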
HEK counter1 – acts in parental HEK cells, KCC2 counter-screen; shares compounds with Cl transport mod; HEK293 parental cells, thallium flux FluoZin2, ouabain; baseline-ratio fluorescence slope, 10–20 s after thallium; thallium flux rate (normalised fluorescence) at 10 µM; 46% of 3,700 active; AID 1716;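 active means thallium flux rate significantly above the same plate's solvent-only control wells, beyond their mean plus 3 SD; inconclusive means the two replicate wells gave conflicting results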
KCC2 ouabain – KCC2 (human) modulation, ouabain retest. shares compounds with Cl transport mod. raw Tl+ flux slope (below DMSO = inhibition, above = activation) at 10 µM. 48% of 3,700 active. AID 1717. HEK293-KCC2, thallium flux FluoZin2 fluorescence; bidirectional: low = inhibitor, high = activator;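 active means thallium flux slope beyond 3 SD from same-plate DMSO control mean in most replicates, usually higher, sometimes lower; inconclusive means repeat tests gave conflicting results; inactive means no significant difference from controls in most replicates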;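 further: slope of initial-normalized fluorescence between seconds 10 and 20 after thallium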
HEK counter2 – parental HEK flux effect, counter-screen 2 | shares compounds with Cl transport mod | HEK293 parental, thallium flux FluoZin-2 fluorescence slope | thallium flux slope at 10 µM | 33% of 3,700 active;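 active means thallium flux slope above the same plate's solvent-control mean plus 3 SD in both duplicate wells; inconclusive means duplicate wells that disagreed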;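 further: run without ouabain in cells lacking the KCC2 cotransporter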
A number is an active result; 0 = inactive; ? = inconclusive; - = not tested or not shown.

SMILES	ROMK primary	PMI act satM6P	ABCB1 inh	ABCG2 block	PMI activator	Cl transport mod	KCC2 secondary	KCC2 bumet counter	KCC2 sec2	HEK counter1	KCC2 ouabain	HEK counter2
CCN(CC)c1ccc(/C=C2\C(=O)N(c3ccc([N+](=O)[O-])cc3)N=C2N2CCOCC2)cc1	0	-	-	-	-	0	-	-	-	-	-	-
Cc1nn2c(c1-c1ccc(Cl)cc1)N=C(c1ccco1)CC2c1ccccc1 (configuration not stated)	-	0	0	0	0	-	-	-	-	-	-	-
CCOC(=O)/C(N=Nc1c(Br)cc(Br)cc1Br)=C(\C)O	0	0	0	0	0	0	-	-	-	-	-	-
O=C(NNC(=S)Nc1ccc(Cl)c(Cl)c1)c1ccccn1	0	0	0	0	0	11.1	0.0131	0.0369	0	0.0186	0.0512	0.0117
Cc1cccc(/C(N)=N/OC(=O)COc2ccc(Cl)cc2)c1	0	0	0	0	0	0	-	-	-	-	-	-
Cc1ccccc1OCC(=O)N=Nc1c(O)n(C)c2ccccc12	-	-	-	-	-	28.2	?	0.0287	0	0.0287	0.031	0.0221
CCCn1c2c(c(O)c(C(=O)NC)c1=O)CCCC2	-	0	0	0	0	-	-	-	-	-	-	-
Cc1ccc(-c2cc(-c3ccccc3)[nH]c(=S)c2C#N)cc1	-	0	0	0	0	-	-	-	-	-	-	-
O=C(CCCc1c[nH]c2ccccc12)NCc1ccc2c(c1)OCO2	0	0	0	0	0	-4.5	0	0	0	0	?	0
N#Cc1c(-c2ccccc2F)cc(C2CC2)nc1SCC(=O)c1cccs1	-	0	0	0	0	0	-	-	-	-	-	-
COCCNC(=S)N/N=C(\C)c1cccc(C(F)(F)F)c1	0	0	0	0	0	5.8	0	0.02	0	0.012	0	0.015
Fc1ccc(-c2nn3c(C4COc5ccccc5O4)nnc3s2)cc1 (configuration not stated)	-	0	0	0	0	-4.5	0	0	0	0	0	0
S=C(Nc1ccccc1)Nc1ccc(Cl)cn1	-	0	0	0	0	5.8	0	0.017	0	0.01	0	0
C/C(=N\NC(=S)NC(C)C)c1ccccc1OC(F)F	0	0	0	0	0	6	0	0.0097	0	0.012	0	0.015
CC(Oc1ccccc1F)C(=O)NNC(=O)c1cc2ccccc2o1 (configuration not stated)	0	0	0	0	0	-	0	0.028	0	0.022	0.03	0.016
FC(F)(F)c1ccc2c(c1)[nH]c(=S)n2C1CC1	0	0	0	0	0	62.2	0.0297	0.165	0.0454	0.0688	0.109	0.0269
Cc1[nH]n2c(=O)cc(C(C)C)nc2c1-c1ccccc1	-	0	0	0	0	6.7	?	0.015	?	?	?	0
COc1ccc(NC(=O)CN2CCN(C3c4ccccc4-c4ccccc43)CC2)cc1	-	0	0	0	0	0	-	-	-	-	-	-
COc1cc(C(=O)N/N=C(\C)Cc2ccccc2)cc(OC)c1OC	0	0	-	0	0	0	-	-	-	-	-	-
CC(=O)Nc1ccc(S(=O)(=O)N2CCN(Cc3ccncc3)CC2)cc1	0	0	0	0	0	0	-	-	-	-	-	-
C=CCNC(=S)N1CCN(Cc2ccccc2)CC1	0	0	0	0	0	0	-	-	-	-	-	-
Cc1cc(-c2c(C)[nH]n(-c3ccc(Cl)cc3)c2=O)n(-c2ccccc2)n1	-	0	0	0	0	0	-	-	-	-	-	-
COC(OC)c1ccc(C#N)c(SCc2ccc(C)cc2)n1	-	-	-	-	-	0	-	-	-	-	-	-
CCOC(=O)c1c(C)n(C)c2ccc(OC)c(NC(=O)CN3CCSCC3)c12	0	0	0	0	0	0	-	-	-	-	-	-
COc1cccc(/C=C2\SC(=S)NC2=O)c1OS(=O)(=O)c1ccc(NC(C)=O)cc1	0	0	0	0	0	-5.85	?	0	?	0.00553	0.0142	0
Cc1ccc(OCc2nc(C#N)c(NCc3ccc4c(c3)OCO4)o2)cc1	0	0	0	0	0	0	0	?	?	?	0.012	0
CCNC(=S)NNC(=O)c1ccccn1	0	0	0	0	0	0	-	-	-	-	-	-

From PubChem BioAssay
